Results as given in ChEMBL document CHEMBL1122318, “Aporphines. 50. Kinetics of solvolysis of N-(2-chloroethyl)norapomorphine, an irreversible dopamine receptor antagonist” (J Med Chem, 1983).
Several values for one entry are separate records, joined by “and”; a condition that tells them apart may be missing. Equal entries are not always repeated.

Columns and labels:
Format in all cases: ADME
[1] = Apparent rate of cyclization (kobsd) value at pH 5.40(in 0.1 M acetate).; conditions: pH 5.4
How it was run: (§1)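 Buffers were 0.1 M sodium acetate titrated with 0.1 M acetic acid below pH 6.0, and NaH2PO4–Na2HPO4 (100 mM) at pH 6.0–8.0. Remaining NCA was quantified from peak heights against a 100–900 ng standard curve. First-order kobsd came from log[NCA] versus time over at least two half-lives.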

[2] = Apparent rate of cyclization (kobsd) value at pH 5.60(in 0.1 M acetate).; conditions: pH 5.6; how it was run: as §1
[3] = Apparent rate of cyclization (kobsd) value at pH 5.80(in 0.1 M acetate).; conditions: pH 5.8; how it was run: as §1
[4] = Apparent rate of cyclization (kobsd) value at pH 6.00(in 0.1 M phosphate).; how it was run: as §1
[5] = Apparent rate of cyclization (kobsd) value at pH 6.25(in 0.1 M phosphate).; how it was run: as §1
[6] = Apparent rate of cyclization (kobsd) value at pH 6.50(in 0.1 M phosphate).; conditions: pH 6.5; how it was run: as §1
[7] = Apparent rate of cyclization (kobsd) value at pH 6.75(in 0.1 M phosphate).; how it was run: as §1
[8] = Apparent rate of cyclization (kobsd) value at pH 7.00(in 0.1 M […]).
[9] = Apparent rate of cyclization (kobsd) value at pH 8.00(in 0.1 M […]).
[10] = Half-life period at pH 5.60(in 0.1 M acetate).; conditions: 0.1 M acetate buffer, pH 5.6; how it was run: as §1
[11] = Half-life period at pH 5.80(in 0.1 M acetate).; conditions: 0.1 M acetate buffer, pH 5.8; how it was run: as §1
[12] = Half-life period at pH 6.00(in 0.1 M […]).; conditions: 0.1 M acetate buffer
[13] = Half-life period at pH 6.25(in 0.1 M […]).; conditions: 0.1 M […] buffer
[14] = Half-life period at pH 6.75(in 0.1 M […]).; conditions: 0.1 M […] buffer
[15] = Half-life period at pH 7.00(in 0.1 M […]).
[16] = Half-life period at pH 7.50(in 0.1 M […]).; conditions: 0.1 M […] buffer, pH 7.5
[17] = Half-life period at pH 8.00(in 0.1 M […]).; conditions: 0.1 M […] buffer
[18] = Half-life period at pH 5.40(in 0.1 M acetate).; conditions: 0.1 M acetate buffer, pH 5.4; how it was run: as §1
[19] = Half-life period at pH 6.50(in 0.1 M […]).; conditions: 0.1 M […] buffer, pH 6.5

In the case of `Oc1ccc2c(c1O)-c1cccc3c1[C@@H](C2)N(CCCl)CC3`, the k obs [1] is reported as 36 min⁻¹, the k obs [2] is reported as 49 min⁻¹ and the k obs [3] is reported as 65 min⁻¹. For the same compound, the k obs [4] was 97 min⁻¹, the k obs [5] was 152 min⁻¹ and the k obs [6] was 175 min⁻¹. For the same compound, the k obs [7] was 212 min⁻¹, the k obs [8] was 243 min⁻¹ and 252 min⁻¹ and the k obs [9] was 308 min⁻¹. It also gave a half-life [10] of 141 min, a half-life [11] of 107 min and a half-life [12] of 71 min. It also gave a half-life [13] of 45 min, a half-life [14] of 33 min and a T1/2 [15] of 28 min. It also gave a half-life ([15]; 0.1 M acetate buffer) of 29 min, a half-life [16] of 24 min and a half-life [17] of 22 min. The half-life [18] was 192 min and the half-life [19] was 39 min.
